Measured values from ChEMBL document CHEMBL3875203, “Small molecule mimics of DFTamP1, a database designed anti-Staphylococcal peptide” (Bioorg Med Chem, 2017).
Converted amounts (≈) assume the structure as drawn. The source made the active and inactive calls. The rule behind the calls is not given here.

Key:
Escherichia coli [1] = assay: Antibacterial activity against Escherichia coli ATCC 25922 after 20 hrs by microdilution method; type: functional; conditions: ATCC 25922, 20 h
How it was run: (§1)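 Incubated ~20 h at 37°C, then read at 630 nm. MIC is the lowest concentration with no detectable growth. Daptomycin assays had 2 mM Ca²⁺ added to the medium. Repeated several times by different investigators.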

Staphylococcus aureus [2] = assay: Antibacterial activity against Staphylococcus aureus UAMS-1 after 20 hrs by microdilution method; type: functional; conditions: UAMS-1, 20 h; how it was run: as §1
Staphylococcus aureus [3] = assay: Induction of membrane damage in methicillin-resistant Staphylococcus aureus USA300 measured for 90 mins by propidium iodide staining based fluorescence spectroscopic analysis; type: functional
Staphylococcus aureus [4] = assay: Ratio of MIC for methicillin-resistant Staphylococcus aureus USA300 in presence of 100 mM NaCl to MIC for methicillin-resistant Staphylococcus aureus USA300 in absence of 100 mM NaCl; type: functional
How it was run: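 Broth microdilution MIC against S. aureus USA300 in TSB with and without 100 mM NaCl. Inoculum 10⁶ CFU/mL exponential-phase cells, ~20 h at 37°C, OD630 read-out, no-growth endpoint. Ratio of MIC with salt to MIC without salt.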

Klebsiella pneumoniae = assay: Antibacterial activity against Klebsiella pneumoniae ATCC 13883 after 20 hrs by microdilution method; type: functional; conditions: ATCC 13883, 20 h; how it was run: as §1
[5] = Hemolytic activity against human RBC after 1 hr; type: ADME, cell-based, Erythrocyte; conditions: human red blood cells
How it was run: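 Human red blood cells were washed three times in normal saline (800 g, 10 min) and made up as a 2% suspension. After centrifugation, supernatant absorbance was read at 545 nm. Lysis was set at 100% for 1% Triton X-100 and 0% for untreated cells; HL50 is the 50% hemolytic concentration.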

Staphylococcus aureus [6] = assay: Antibacterial activity against Staphylococcus aureus USA200 after 20 hrs by microdilution method; type: functional; conditions: USA200, 20 h; how it was run: as §1
Staphylococcus aureus [7] = assay: Antibacterial activity against Staphylococcus aureus Mu50 after 20 hrs by microdilution method; type: functional; conditions: Mu50, 20 h; how it was run: as §1
[8] = Retention time of the compound by HPLC method; type: physicochemical
Staphylococcus aureus [9] = assay: Antibacterial activity against Staphylococcus aureus USA400 after 20 hrs by microdilution method; type: functional; conditions: USA400, 20 h; how it was run: as §1
[10] = Therapeutic index, ratio of HC50 for human RBC to MIC for methicillin-resistant Staphylococcus aureus USA300; conditions: human red blood cells, read-out: TI
How it was run: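 Supernatant hemoglobin read at 545 nm; 1% Triton X-100 = 100% lysis, untreated = 0%. HL50 divided by USA300 MIC gives the selectivity index.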

Pseudomonas aeruginosa [11] = assay: Antibacterial activity against Pseudomonas aeruginosa PAO1 after 20 hrs by microdilution method; type: functional; conditions: PAO1, 20 h; how it was run: as §1
Staphylococcus aureus [12] = assay: Antibacterial activity against Staphylococcus aureus Newman after 20 hrs by microdilution method; type: functional; how it was run: as §1
Staphylococcus aureus [13] = assay: Antibacterial activity against methicillin-resistant Staphylococcus aureus USA300 after 20 hrs by microdilution method; type: functional; conditions: USA300, 20 h
How it was run: (§2)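 MIC = lowest concentration with no detectable growth. pH series run at pH 6.8, 7.4 and 8.0. Daptomycin wells carried 2 mM Ca²⁺. Repeated by different investigators on different dates.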

Staphylococcus aureus [14] = assay: Antibacterial activity against methicillin-resistant Staphylococcus aureus USA300 LAC after overnight incubation by broth microdilution method; type: functional; how it was run: as §2
Escherichia coli [15] = assay: Antibacterial activity against Escherichia coli K-12 after overnight incubation by broth microdilution method; type: functional
Pseudomonas aeruginosa [16] = assay: Antibacterial activity against Pseudomonas aeruginosa PAO1 after overnight incubation by broth microdilution method; type: functional

Molecule	MIC (Escherichia coli [1]) [µM]	MIC (Staphylococcus aureus [2]) [µM]	Activity (Staphylococcus aureus [3])	Ratio (Staphylococcus aureus [4])	MIC (Klebsiella pneumoniae) [µM]	HC50 at 1 h [5] [µM]	MIC (Staphylococcus aureus [6]) [µM]	MIC (Staphylococcus aureus [7]) [µM]	Retention_time [8] [min]	MIC (Staphylococcus aureus [9]) [µM]	selectivity ratio [10]	MIC (Pseudomonas aeruginosa [11]) [µM]	MIC (Staphylococcus aureus [12]) [µM]	MIC (Staphylococcus aureus [13]) [µM]	MIC (Staphylococcus aureus [14]) [µM]	MIC (Escherichia coli [15]) [µM]	MIC (Pseudomonas aeruginosa [16]) [µM]
CS(=O)(=O)O.CS(=O)(=O)O.Clc1ccc(C(c2c[nH]c3cc(C4=NCCN4)ccc23)c2c[nH]c3cc(C4=NCCN4)ccc23)cc1	> 50	12.5	Active	<=2	> 50	150	6.2	6.2	11.491	6.2	24 to 48	25	6.2	3.1 to 6.2			
CC(C)(c1c[nH]c2cc(C3=NCCN3)ccc12)c1c[nH]c2cc(C3=NCCN3)ccc12.CS(=O)(=O)O.CS(=O)(=O)O	> 50				> 50	> 830			10.005		33	> 50		25			
H-GLLSLLSLLGKLL-NH2															3.1	> 120	> 120
CS(=O)(=O)O.CS(=O)(=O)O.Clc1ccc(C(c2c[nH]c3cc(C4=NCCN4)ccc23)c2c[nH]c3cc(C4=NCCN4)ccc23)c(Cl)c1	12.5				> 50	40			11.924		12	25 to 50		3.1 to 6.2			
CS(=O)(=O)O.CS(=O)(=O)O.Clc1cccc(Cl)c1C(c1c[nH]c2cc(C3=NCCN3)ccc12)c1c[nH]c2cc(C3=NCCN3)ccc12	> 50	> 25	Active	<=2	> 50	300	12.5	> 25	10.973	12.5	24 to 48	> 50	12.5	6.2 to 12.5			
Cl.Clc1cccc(Cl)c1C(c1c[nH]c2ccc(C3=NCCN3)cc12)c1c[nH]c2ccc(C3=NCCN3)cc12	> 50				> 50	> 600			10.537		> 48	> 50		12.5			
CS(=O)(=O)O.CS(=O)(=O)O.Cn1cc(C2(c3cn(C)c4cc(C5=NCCN5)ccc34)CCCCC2)c2ccc(C3=NCCN3)cc21		≥ 25		<=2			25	25		12.5			12.5	12.5 to 25			
CS(=O)(=O)O.CS(=O)(=O)O.NCc1ccc2c(C3(c4c[nH]c5cc(CN)ccc45)CCCCC3)c[nH]c2c1	> 50				> 50	75 to 150			10.788		12 to 24	> 50		6.2 to 12.5			
CCCCCCCCCC(=O)N[C@@H](Cc1c[nH]c2ccccc12)C(=O)N[C@@H](CC(N)=O)C(=O)N[C@@H](CC(=O)O)C(=O)N[C@@H]1C(=O)NCC(=O)N[C@@H](CCCN)C(=O)N[C@@H](CC(=O)O)C(=O)N[C@H](C)C(=O)N[C@@H](CC(=O)O)C(=O)NCC(=O)N[C@H](CO)C(=O)N[C@@H]([C@H](C)CC(=O)O)C(=O)N[C@@H](CC(=O)c2ccccc2N)C(=O)O[C@@H]1C [DAPTOMYCIN]		> 12.5	Active				0.78 (≈ 1.26 µg/mL)	3.1 (≈ 5.02 µg/mL)		0.78 (≈ 1.26 µg/mL)				0.78 (≈ 1.26 µg/mL)			
Brc1cccc(Br)c1C(c1c[nH]c2cc(C3=NCCN3)ccc12)c1c[nH]c2cc(C3=NCCN3)ccc12.CS(=O)(=O)O.CS(=O)(=O)O	> 50	6.2	Active		> 50	150	3.1	6.2	11.159	3.1	24 to 48	> 50	3.1 to 6.2	3.1 to 12.5			
CS(=O)(=O)O.CS(=O)(=O)O.c1ccc(C(c2c[nH]c3cc(C4=NCCN4)ccc23)c2c[nH]c3cc(C4=NCCN4)ccc23)cc1	> 50				> 50	600			10.643		24	> 50		25			
CS(=O)(=O)O.CS(=O)(=O)O.c1cc2c(C3(c4c[nH]c5cc(C6=NCCN6)ccc45)CCCCC3)c[nH]c2cc1C1=NCCN1	> 50	25	Active	<=2	> 50	150 to 300	6.2	6.2	11.276	6.2	24 to 48	> 50	6.2	6.2	6.2	> 200	100
CS(=O)(=O)O.CS(=O)(=O)O.c1cc2c(Cc3c[nH]c4cc(C5=NCCN5)ccc34)c[nH]c2cc1C1=NCCN1	> 50				> 50	1300			9.215		26	> 50		50			
CS(=O)(=O)O.CS(=O)(=O)O.c1cc2c(C(c3c[nH]c4cc(C5=NCCN5)ccc34)C3CCCCC3)c[nH]c2cc1C1=NCCN1	> 50				> 50	20 to 40			11.832		7 to 14	> 50		3.1			
CCC(CC)(c1c[nH]c2cc(C3=NCCN3)ccc12)c1c[nH]c2cc(C3=NCCN3)ccc12.CS(=O)(=O)O.CS(=O)(=O)O	> 50			<=2	> 50	300			11.015		48	> 50		6.2			
